# Data published in ChEMBL document CHEMBL3856184, “Tyrosol and hydroxytyrosol derivatives as antitrypanosomal and antileishmanial agents” (Eur J Med Chem, 2016).
# Columns and labels:
# [1] = Cytotoxicity against human MRC5 cells assessed as inhibition of cell proliferation measured after 72 hrs by MTT assay; assay type: toxicity, cell-based
# How it was run: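 SV-40 transformed fetal lung fibroblasts kept in DMEM with 10% hiFBS and penicillin/streptomycin at 37 °C, 5% CO₂. Cells trypsinized, seeded at 4 x 10⁴ cell/ml and exposed to increasing concentrations for 72 h at 37 °C. Viability read by colorimetric MTT. EC₅₀ taken as the concentration reducing growth by 50% versus untreated cells.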
# [2] = test system: Trypanosoma brucei brucei; experiment: Antitrypanosomal activity against bloodstream form of Trypanosoma brucei brucei S16 assessed as inhibition of proliferation measured after 72 hrs by alamarBlue assay; assay type: functional; conditions: S16, 72 h
# How it was run: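 Bloodstream forms cultured in HMI-9 with 10% hiFBS at 37 °C, 5% CO₂. Seeded at 1 × 10⁴ per mL with increasing compound concentrations for 72 h under the same conditions. Proliferation read by alamarBlue fluorescence, excitation 550 nm and emission 590 nm.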
# [3] = Selectivity index, ratio of IC50 for human MRC5 cells to IC50 for bloodstream form of Trypanosoma brucei brucei S16; assay type: toxicity, cell-based; conditions: read-out: Ratio IC50
# [4] = test system: Trypanosoma brucei brucei; experiment: Potency index, ratio of IC50 for hydroxytyrosol to IC50 for test compound against bloodstream form of Trypanosoma brucei brucei S16; assay type: functional
# [5] = test system: Leishmania donovani; experiment: Antileishmanial activity against Leishmania donovani MHOM/ET/67/HU3 axenic amastigotes at 20 uM after 72 hrs by resazurin-based assay relative to control; assay type: functional; conditions: MHOM/ET/67/HU3, 72 h
# How it was run: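 Axenic amastigotes grown in Schneider medium with 20% hiFBS, pH 5.4, 37 °C, 5% CO₂. 10⁶ parasites/ml exposed to a single 20 μM concentration for 72 h at 37 °C. Viability read by resazurin assay, reported as percent inhibition.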
# [6] = test system: Leishmania donovani; experiment: Antileishmanial activity against Leishmania donovani MHOM/ET/67/HU3 intracellular amastigotes infected in human THP1 cells after 72 hrs by luciferase coupled luminescence assay; assay type: functional, cell-based; conditions: MHOM/ET/67/HU3, THP-1, 72 h
# How it was run: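 Luciferase-expressing parasite line. THP-1 cells differentiated with 20 ng/mL PMA for 48 h, then 24 h in fresh medium, seeded at 3x10⁴ macrophages/well and infected with late-stage promastigotes at a macrophage:parasite ratio of 1:10. Infected cultures exposed to a range of concentrations in RPMI 1640 with 10% hiFBS at 37 °C, 5% CO₂ for 72 h, then lysed. Luminescence read as intracellular parasite growth.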
# [7] = test system: Trypanosoma brucei brucei; experiment: Potency index, ratio of IC50 for tyrosol to IC50 for test compound against bloodstream form of Trypanosoma brucei brucei S16; assay type: functional
# [8] = test system: Leishmania donovani; experiment: Antileishmanial activity against Leishmania donovani MON-2 MHOM/IN/1996/THAK35 amastigotes infected in mouse J774A.1 cells after 72 hrs by alamarBlue assay; assay type: functional, cell-based; conditions: MON-2 MHOM/IN/1996/THAK35, J774.A1, 72 h
# [9] = Selectivity index, ratio of IC50 for human MRC5 cells to IC50 for intracellular amastigotes of Leishmania donovani MHOM/ET/67/HU3 infected in human THP1 cells; assay type: toxicity, cell-based; conditions: read-out: Ratio IC50
# [10] = test system: Leishmania donovani; experiment: Potency index, ratio of IC50 for tyrosol to IC50 for test compound against intracellular amastigotes of Leishmania donovani MHOM/ET/67/HU3 infected in human THP1 cells; assay type: functional, THP-1
# [11] = test system: Leishmania major; experiment: Leishmanicidal activity against Leishmania major MHOM/TN/95/GLC94 promastigotes after 24 hrs by MTT assay; assay type: functional; conditions: MHOM/TN/95/GLC94, 24 h
# [12] = test system: Leishmania infantum; experiment: Leishmanicidal activity against Leishmania infantum MHOM/TN/94/LV50 promastigotes after 24 hrs by MTT assay; assay type: functional; conditions: MHOM/TN/94/LV50, 24 h
# [13] = test system: Trypanosoma brucei rhodesiense; experiment: Antitrypanosomal activity against Trypanosoma brucei rhodesiense; assay type: functional
Compound,IC50 [2],IC50 [6],IC50 [13],IC50 at 72 h [1],selectivity ratio [3],Ratio IC50 [4],inhibition at 20 µM [5],Ratio IC50 [7],IC50 [8],selectivity ratio [9],Ratio IC50 [10],IC50 [11],IC50 [12]
CCCCCCCCCC(=O)OCCc1ccc2c(c1)OCO2,> 10 µM,,,> 50 µM,> 5,>5,,,,,,,
CCCCCCCCCCCCCCCC(=O)OCCc1ccc(O)c(O)c1 [HYDROXYTYROSOL PALMITATE],2.43 µM,> 10 µM,,> 50 µM,> 21,20,52%,,,,,,
O=S(=O)([O-])Oc1ccc(CCO)cc1.[K+],41.6 µM,,,106 µM,2.6,,36%,0.16,,,,,
OCCc1ccc(O)c(O)c1 [HYDROXYTYROSOL],47.5 µM,,,> 50 µM,> 1,,0%,,393 µM,,,,
Cc1ccc(C(=O)Nc2ccc(S(=O)(=O)O)c3cc(S(=O)(=O)O)cc(S(=O)(=O)O)c23)cc1NC(=O)c1cccc(NC(=O)Nc2cccc(C(=O)Nc3cc(C(=O)Nc4ccc(S(=O)(=O)O)c5cc(S(=O)(=O)O)cc(S(=O)(=O)O)c45)ccc3C)c2)c1 [SURAMIN],0.038 µM,,,,,,,,,,,,
CCCCCCCCCCCCCC(=O)OCCc1ccc(O)c(O)c1,2.29 µM,> 10 µM,,> 50 µM,> 22,21,53%,,,,,,
CCCC(=O)OCCc1ccc(O)c(O)c1 [HYDROXYTYROSOL BUTANOATE],9.4 µM,> 10 µM,,71.5 µM,8,5,48%,,,7.1,,,
CCCCCCCCCCCC(=O)OCCc1ccc2c(c1)OCO2,> 10 µM,,,> 50 µM,> 5,>5,,,,,,,
O=C(O)[C@H]1O[C@@H](Oc2ccc(CCO)cc2)[C@H](O)[C@@H](O)[C@@H]1O,61.5 µM,,,110 µM,1.8,,36%,0.17,,,,,
CCCCCCCCCCCCSCCc1ccc(OCc2ccc(OC)cc2)c(OCc2ccc(OC)cc2)c1,> 10 µM,,,> 50 µM,> 5,5,,,,,,,
CCCCCC(=O)OCCc1ccc(O)cc1,59.1 µM,> 10 µM,,166 µM,2.8,,44%,0.16,,16.6,1,,
CCCCCCCCCCCC(=O)OCCc1ccc(O)c(O)c1,0.36 µM,> 10 µM,,38.1 µM,101 to 106,132,56%,,,,,,
CCCCCCCCCCCCOCCc1ccc(O)c(O)c1,0.63 µM,,,13.2 µM,21,75,,,,,,,
CCCCCCCC(=O)OCCc1ccc(O)c(O)c1,9.6 µM,> 10 µM,,104 µM,11,5,45%,,,10.3,,,
CCCCCCCCCC(=O)OCCc1ccc(O)c(O)c1 [HYDROXYTYROSOL DECANOATE],0.6 µM,8.44 µM,,71.1 µM,118,79,54%,,,8.4,,,
NCCc1ccc(O)c(O)c1 [DOPAMINE],> 10 µM,,,68.9 µM,7,5,,,,,,,
OCCc1ccc(O)cc1 [TYROSOL],> 10 µM,> 10 µM,> 15 µM,> 500 µM,> 5,,50%,,,5,,,
Oc1ccc(CCN=C=S)cc1O,9.87 µM,,,21.1 µM,2,5,,,,,,,
C[C@@H]1[C@H](O)[C@@H](C)/C=C/C=C/C=C/C=C/C=C/C=C/C=C/[C@H](O[C@@H]2O[C@H](C)[C@@H](O)[C@H](N)[C@@H]2O)C[C@@H]2O[C@](O)(C[C@@H](O)C[C@@H](O)[C@H](O)CC[C@@H](O)C[C@@H](O)CC(=O)O[C@H]1C)C[C@H](O)[C@H]2C(=O)O [AMPHOTERICIN B],,0.1 µM,,,,,,,,,,,
CCCCCCCC(=O)OCCc1ccc(O)cc1,56.8 µM,> 10 µM,,133 µM,2.3,,46%,0.22,,13.3,1,,

# Further lines, with some results ahead:
IC50 [2],IC50 [6],IC50 [13],Compound,IC50 at 72 h [1],selectivity ratio [3],Ratio IC50 [4],inhibition at 20 µM [5],Ratio IC50 [7],IC50 [8],selectivity ratio [9],Ratio IC50 [10],IC50 [11],IC50 [12]
> 10 µM,,,CCCCCCCCCC(=O)NCCc1ccc(O)c(O)c1,> 50 µM,> 5,5,,,,,,,
> 10 µM,,,CCCCCCCCCCOCCc1ccc(OCc2ccccc2)c(OCc2ccccc2)c1,> 50 µM,> 5,>5,,,,,,,
8.74 µM,,,CCCCCCCCCCCC(=O)NCCc1ccc(O)c(O)c1,> 50 µM,> 5,5,,,,,,,
1.29 µM,,,CCCCCCCCCCOCCc1ccc(O)c(O)c1,> 50 µM,> 38,37,,,,,,,
16.2 µM,,,CCCCCCCCCCCC(=O)OCCc1ccc(O)cc1,67.2 µM,4.1,,32%,0.52,,,,,
43.4 µM,> 10 µM,,CC(=O)OCCc1ccc(O)c(O)c1,> 50 µM,> 1,1,48%,,,,,,
> 10 µM,,,CCCCCCCCCCOCCc1ccc(OCc2ccc(OC)cc2)c(OCc2ccc(OC)cc2)c1,> 50 µM,> 5,>5,,,,,,,
> 10 µM,,,CCCCCCCCCCCCSCCc1ccc(OCc2ccccc2)c(OCc2ccccc2)c1,> 50 µM,> 5,5,,,,,,,
0.77 µM,,,CCCCCCCCCCCCNC(=S)NCCc1ccc(O)c(O)c1,2.96 µM,4,62,,,,,,,
0.74 µM,,,CCCCCCCCCCNC(=S)NCCc1ccc(O)c(O)c1,24.8 µM,33,64,,,,,,,
79.4 µM,,,CC(=O)OCCc1ccc(O)cc1,114 µM,1.4,,28%,0.13,,,,,
81.4 µM,,,CCCCCCCCCC(=O)OCCc1ccc(O)cc1,172 µM,2.1,,34%,0.16,,,,65 µM,132 µM
